Experimental data taken from ChEMBL document CHEMBL4261571, “Development of highly active anti-Pneumocystis bisbenzamidines: insight into the influence of selected substituents on the in vitro activity” (Medchemcomm, 2017).
Activity calls are given as the source filed them. No cut-off for these calls is given here.

How the values were obtained:
[1] = test system: Pneumocystis carinii; assay: Antipneumocystis activity against Pneumocystis carinii at 100 ug/ml after 24 to 72 hrs by ATP-based luciferin-luciferase assay; assay type: functional, organism-based
In short: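 Single high-dose screen at 100 µg/ml against rat-derived, cryopreserved P. carinii in RPMI 1640 at 36 °C, 5% CO2, read at 24, 48 and 72 h. ATP was measured by luminescence after background subtraction, with triplicate wells of duplicate assays averaged. % ATP reduction was calculated relative to media control. Controls were media, DMSO vehicle, ampicillin 10 µg/ml and pentamidine isethionate 1 µg/ml.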

[2] = Cytotoxicity against rat L2 cells assessed as decrease in cell viability after 24 to 72 hrs by ATP-based luciferin-luciferase assay
In short: (§1)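 A549 cells in DMEM and L2 cells in F12, each with 10% fetal calf serum, 1% MEM vitamins and 1% NEAA, were plated at 2 × 10^5/ml and grown to confluence. They were exposed first to 100 µg/ml, then to 100, 10, 1 and 0.1 µg/ml, for 24, 48 and 72 h in duplicate wells. Cells were lysed with 0.1 M NaOH and ATP was read by luciferin-luciferase luminescence. IC50 came from linear regression of % ATP reduction.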

[3] = test system: Pneumocystis carinii; assay: Antipneumocystis activity against Pneumocystis carinii after 24 to 72 hrs by ATP-based luciferin-luciferase assay; assay type: functional, organism-based
In short: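 P. carinii from immunosuppressed rat lungs (methylprednisolone 20 mg/kg s.c. weekly) was cryopreserved. It was exposed to compounds diluted in RPMI 1640 at 36 °C, 5% CO2, for 24, 48 and 72 h. ATP was measured by luciferin-luciferase luminescence after background subtraction. Triplicate wells of duplicate assays were averaged. % ATP reduction was calculated against media control, and IC50 came from linear regression.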

[4] = test system: A549; assay: Cytotoxicity against human A549 cells assessed as decrease in cell viability after 24 to 72 hrs by ATP-based luciferin-luciferase assay; in short: as §1
[5] = target: Luciferin 4-monooxygenase (Photinus pyralis) (UniProt P08659); assay: Effect on luciferin/firefly luciferase reaction assessed as quench effect at 100 ug/ml
Luciferin 4-monooxygenase (Photinus pyralis), sequence (P08659 whole entry): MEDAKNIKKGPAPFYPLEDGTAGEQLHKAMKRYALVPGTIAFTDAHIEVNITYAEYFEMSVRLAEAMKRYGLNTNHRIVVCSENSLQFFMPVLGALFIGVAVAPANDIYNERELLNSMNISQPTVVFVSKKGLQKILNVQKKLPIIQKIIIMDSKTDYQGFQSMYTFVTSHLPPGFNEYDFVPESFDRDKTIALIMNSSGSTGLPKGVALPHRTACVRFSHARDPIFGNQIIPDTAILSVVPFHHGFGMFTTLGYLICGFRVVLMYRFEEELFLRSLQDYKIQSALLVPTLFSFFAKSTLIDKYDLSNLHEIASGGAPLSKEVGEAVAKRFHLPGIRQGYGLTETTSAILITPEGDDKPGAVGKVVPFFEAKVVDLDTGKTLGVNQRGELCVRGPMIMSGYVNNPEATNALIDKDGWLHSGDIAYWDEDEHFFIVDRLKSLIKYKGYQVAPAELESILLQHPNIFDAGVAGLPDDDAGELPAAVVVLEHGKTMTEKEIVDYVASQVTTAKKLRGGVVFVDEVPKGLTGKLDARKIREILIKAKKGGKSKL

In the case of `N=C(N)c1ccc(NCCOCCNc2ccc(C(=N)N)cc2[N+](=O)[O-])c([N+](=O)[O-])c1`, the Activity [1] is reported as “Active”, the IC50 [2] is reported as greater than 100 µM and the IC50 [3] is reported as 62 nM. For the same molecule, the IC50 [4] was greater than 100 µM and the Activity [5] was “inactive”.
For `CN(C(=O)CCCCC(=O)N(C)c1ccc(C(=N)N)cc1)c1ccc(C(=N)N)cc1`, the Activity [1] was “Active”, the IC50 [2] was greater than 100 µM and the IC50 [3] was 12 nM. The IC50 [4] was greater than 100 µM and the Activity [5] was “inactive”.
For `CN(C(=O)CCC(=O)N(C)c1ccc(C(=N)N)cc1)c1ccc(C(=N)N)cc1`, the Activity [1] was “Active”, the IC50 [2] was greater than 100 µM and the IC50 [3] was 76 nM. For the same molecule, the IC50 [4] was greater than 100 µM and the Activity [5] was “inactive”.
In the case of `Cc1cc(C(=N)N)cc(C)c1OCCOCCOc1c(C)cc(C(=N)N)cc1C`, the Activity [1] is reported as “Active”, the IC50 [2] is reported as 16.7 µM and the IC50 [3] is reported as 175 nM. The IC50 [4] was 75.8 µM and the Activity [5] was “inactive”.
With `CCCCCNC(=N)c1ccc(CN2CCN(Cc3ccc(C(=N)NCCCCC)cc3)CC2)cc1` the Activity [1] was “Active”, the IC50 [2] was greater than 100 µM and the IC50 [3] was 41 nM. For the same molecule, the IC50 [4] was greater than 100 µM and the Activity [5] was “inactive”.
In the case of `N=C(N)c1ccc(OCCOCCOc2ccc(C(=N)N)cc2[N+](=O)[O-])c([N+](=O)[O-])c1`, the Activity [1] is reported as “Active”, the IC50 [2] is reported as 176 µM and the IC50 [3] is reported as 14 nM. For the same molecule, the IC50 [4] was greater than 100 µM and the Activity [5] was “inactive”.
For `CCCNC(=N)c1ccc(CN2CCN(Cc3ccc(C(=N)NCCC)cc3)CC2)cc1`, the Activity [1] was “Active”, the IC50 [2] was greater than 100 µM and the IC50 [3] was 1680 nM. The IC50 [4] was greater than 100 µM and the Activity [5] was “inactive”.
In the case of `CCCCNC(=N)c1ccc(CN2CCN(Cc3ccc(C(=N)NCCCC)cc3)CC2)cc1`, the Activity [1] is reported as “Active”, the IC50 [2] is reported as greater than 100 µM and the IC50 [3] is reported as 83 nM. The IC50 [4] was greater than 100 µM and the Activity [5] was “inactive”.
For `c1cc(C2=NCCN2)ccc1SCCOCCSc1ccc(C2=NCCN2)cc1`, the Activity [1] was “Active”, the IC50 [2] was greater than 100 µM and the IC50 [3] was 10 nM. The IC50 [4] was 30.6 µM and the Activity [5] was “inactive”.
In the case of `N=C(N)c1ccc(NCCOCCNc2ccc(C(=N)N)cc2N)c(N)c1`, the Activity [1] is reported as “Active”, the IC50 [2] is reported as greater than 100 µM and the IC50 [3] is reported as less than 175 nM. For the same molecule, the IC50 [4] was greater than 100 µM and the Activity [5] was 15%.
In the case of `N=C(N)c1ccc(SCCOCCSc2ccc(C(=N)N)cc2)cc1`, the Activity [1] is reported as “Active”, the IC50 [2] is reported as 26.4 µM and the IC50 [3] is reported as less than 223 nM. The IC50 [4] was 50.9 µM and the Activity [5] was “inactive”.
With `N=C(N)c1ccc(NC(=O)CSCC(=O)Nc2ccc(C(=N)N)cc2)cc1` the Activity [1] was “Active”, the IC50 [2] was greater than 100 µM and the IC50 [3] was 568 nM. The IC50 [4] was greater than 100 µM and the Activity [5] was “inactive”.
For `CCN(CCOc1ccc(C(=N)N)cc1)CCOc1ccc(C(=N)N)cc1`, the Activity [1] was “Active”, the IC50 [2] was greater than 100 µM and the IC50 [3] was less than 209 nM. The IC50 [4] was greater than 100 µM and the Activity [5] was “inactive”.
For `C/N=C(\NC)c1ccc(CN2CCN(Cc3ccc(/C(=N/C)NC)cc3)CC2)cc1`, the Activity [1] was “inactive”.
With `N=C(N)c1ccc(CN2CCN(Cc3ccc(C(=N)N)cc3)CC2)cc1` the Activity [1] was “Active”, the IC50 [2] was greater than 100 µM and the IC50 [3] was 109 nM. For the same molecule, the IC50 [4] was greater than 100 µM and the Activity [5] was “inactive”.
In the case of `Cc1cc(C(=N)N)cc(C)c1OCCCCCOc1c(C)cc(C(=N)N)cc1C`, the Activity [1] is reported as “Active”, the IC50 [2] is reported as 19 µM and the IC50 [3] is reported as less than 213 nM. The IC50 [4] was 32.2 µM and the Activity [5] was “inactive”.
In the case of `Cc1cc(C(=N)N)cc(C)c1OCCN(CCOc1c(C)cc(C(=N)N)cc1C)S(=O)(=O)c1ccccc1`, the Activity [1] is reported as “Active”, the IC50 [2] is reported as greater than 100 µM and the IC50 [3] is reported as 1520 nM. For the same molecule, the IC50 [4] was greater than 100 µM and the Activity [5] was “inactive”.
For `N=C(N)c1ccc(NC(=O)COCC(=O)Nc2ccc(C(=N)N)cc2)cc1`, the Activity [1] was “Active”, the IC50 [2] was greater than 100 µM and the IC50 [3] was 146 nM. The IC50 [4] was greater than 100 µM and the Activity [5] was “inactive”.
In the case of `N=C(N)c1ccc(OCCOCCOc2ccc(C(=N)N)cc2N)c(N)c1`, the Activity [1] is reported as “Active”, the IC50 [2] is reported as greater than 100 µM and the IC50 [3] is reported as 11 nM. The IC50 [4] was greater than 100 µM and the Activity [5] was “inactive”.
For `COc1cc(C(=N)N)cc(Br)c1OCCCCCOc1c(Br)cc(C(=N)N)cc1OC`, the Activity [1] was “Active”, the IC50 [2] was 29.5 µM and the IC50 [3] was 36 nM. For the same molecule, the IC50 [4] was 26.3 µM and the Activity [5] was “inactive”.
`N=C(N)c1ccc(OCCCCCOc2ccc(C(=N)N)cc2)cc1` [PENTAMIDINE] gave an IC50 [2] of 33.8 µM.
With `CN(C(=O)CCCC(=O)N(C)c1ccc(C(=N)N)cc1)c1ccc(C(=N)N)cc1` the Activity [1] was “Active”, the IC50 [2] was greater than 100 µM and the IC50 [3] was 303 nM. For the same molecule, the IC50 [4] was greater than 100 µM and the Activity [5] was “inactive”.
